These results are taken from ChEMBL document CHEMBL1154219, “New Ras CAAX mimetics: design, synthesis, antiproliferative activity, and RAS prenylation inhibition” (Bioorg Med Chem Lett, 2009).

pIC50: −log10 of the molar value. Activity calls are given as the source filed them. No cut-off for these calls is given here.

A short description of test [1]: Antiproliferative activity against HSMC after 72 hrs. The class given is functional. The following applies: Homo sapiens. The procedure, abridged: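 Human aortic SMCs seeded at 8 × 10⁴ cells per 35 mm dish in DMEM with 10% FCS. After 24 h, switched to 0.4% FCS for 72 h to arrest growth. Then refed with 10% FCS with or without compound (DMSO, final ≤0.5%) for 72 h at 37 °C. Cells trypsinized and counted by Coulter counter. IC50 obtained by linear regression of log concentration versus logit.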

The nature of test [2]: Inhibition of Ras protein protein prenylation in HSMC assessed as unprenylated Ras accumulation after 72 hrs by Western blot analysis. Further details: species or system Homo sapiens. The procedure, abridged: (§1)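 Human aortic SMCs seeded at 4 × 10⁵ cells per 60 mm dish. Growth-arrested in 0.4% FCS for 72 h, then exposed to compound in 10% FCS for 72 h at 37 °C (DMSO ≤0.5%). Cells lysed on ice in Tris pH 7.5/NaCl/NP-40 buffer with protease inhibitors; lysates cleared, protein measured by BCA. SDS-PAGE under reducing conditions, anti-Ras immunoblot, ECL detection. Unprenylated Ras seen as the slower-migrating band.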
(A western blot detects proteins with antibodies after separation by electrophoresis.)

Test [3] is filed under the species Homo sapiens. Briefly: Inhibition of Ras protein protein prenylation in HSMC assessed as unprenylated Ras accumulation at 50 uM after 72 hrs by Western blot analysis. Summed up: as §1
The species entered for test [4] is Homo sapiens. Briefly: Inhibition of Ras protein protein prenylation in HSMC assessed as unprenylated Ras accumulation at 10 uM after 72 hrs by Western blot analysis. The procedure, abridged: as §1
For test [5], the species on record is Homo sapiens. The experiment in a line: Inhibition of Ras protein protein prenylation in HSMC assessed as unprenylated Ras accumulation at 75 uM after 72 hrs by Western blot analysis. Summed up: as §1
For test [6], the species on record is Homo sapiens. Briefly: Inhibition of Ras protein protein prenylation in HSMC assessed as unprenylated Ras accumulation at 25 uM after 72 hrs by Western blot analysis. Summed up:
as §1

For orientation: pIC50 means the IC50 on a negative log10 scale, so that one unit is a factor of ten. Broadly, the inhibition is how much of the control response was suppressed.

Compound `COC(=O)[C@H](CC(C)C)NC(=O)c1ccc(C(=O)NC[C@@H]2COc3ccccc3O2)cc1-c1ccccc1OC` showed a pIC50 in test [1] of 3.33. In the case of `COC(=O)[C@H](CCSC)NC(=O)c1ccc(OC[C@H]2COc3ccccc3O2)cc1-c1ccccc1C`, the pIC50 was 5.18 in test [1] and 5.55 in test [2]. With `COC(=O)[C@H](CC(C)C)NC(=O)c1ccc(C(=O)NC[C@@H]2COc3ccccc3O2)cc1-c1ccccc1C`, the pIC50 in test [1] is 4.06. Take `COC(=O)CNC(=O)c1ccc(OC[C@H]2COc3ccccc3O2)cc1-c1ccccc1C`: the inhibition in the test filed under Homo sapiens [3] amounted to 35%. This compound also showed a pIC50 in test [1] of 4.57. `COC(=O)CNC(=O)c1ccc(C(=O)NC[C@H]2COc3ccccc3O2)cc1-c1ccccc1C` showed a pIC50 in test [1] of 3.95. Take `COC(=O)[C@H](CC(C)C)NC(=O)c1ccc(OC[C@@H]2COc3ccccc3O2)cc1-c1ccccc1OC`: the inhibition entry in the test listed under Homo sapiens [3] and in the test filed under Homo sapiens [4] was “inactive” throughout. The compound further gave a pIC50 in test [1] of 4.77. In test [1], `COC(=O)[C@H](CCSC)NC(=O)c1ccc(OC[C@@H]2COc3ccccc3O2)cc1-c1ccccc1C` had a pIC50 of 3.71.

Compound `COC(=O)[C@H](CCSC)NC(=O)c1ccc(C(=O)NC[C@@H]2COc3ccccc3O2)cc1-c1ccccc1OC` gave a pIC50 in test [1] of 3.19.

Regarding `COC(=O)CNC(=O)c1ccc(OC[C@H]2COc3ccccc3O2)cc1-c1ccccc1OC`, the inhibition entry in the test listed under Homo sapiens [5] and in the test filed under Homo sapiens [3] was “inactive” throughout. The compound further had a pIC50 in test [1] of 4.15. `COC(=O)[C@H](CCSC)NC(=O)c1ccc(C(=O)NC[C@@H]2COc3ccccc3O2)cc1-c1ccccc1C` gave a pIC50 in test [1] of 3.27. For the compound `COC(=O)CNC(=O)c1ccc(OC[C@@H]2COc3ccccc3O2)cc1-c1ccccc1OC`, the inhibition result in the test filed under Homo sapiens [5] and in the test listed under Homo sapiens [3] was “inactive” in each case. In test [1], this compound had a pIC50 of 4.46. `COC(=O)[C@H](CC(C)C)NC(=O)c1ccc(C(=O)NC[C@H]2COc3ccccc3O2)cc1-c1ccccc1C`: the pIC50 in test [1] was 3.99.

As for `COC(=O)[C@H](CCSC)NC(=O)c1ccc(OC[C@H]2COc3ccccc3O2)cc1-c1ccccc1OC`, the pIC50 in test [1] was 3.64.

Take `COC(=O)[C@H](CCSC)NC(=O)c1ccc(OC[C@@H]2COc3ccccc3O2)cc1-c1ccccc1OC`: the pIC50 in test [1] was 3.69. On to `COC(=O)[C@H](CCSC)NC(=O)c1ccc(C(=O)NC[C@H]2COc3ccccc3O2)cc1-c1ccccc1C`, for which, in test [1], the pIC50 is 4.06.

For `COC(=O)CNC(=O)c1ccc(C(=O)NC[C@@H]2COc3ccccc3O2)cc1-c1ccccc1OC`, the pIC50 in test [1] is 4.12. As to `COC(=O)[C@H](CC(C)C)NC(=O)c1ccc(OC[C@H]2COc3ccccc3O2)cc1-c1ccccc1C`, the inhibition result in the test filed under Homo sapiens [3] and in the test filed under Homo sapiens [4] was “inactive” in each case. For the same compound, the pIC50 in test [1] is 5.52. For the compound `COC(=O)[C@H](CCSC)NC(=O)c1ccc(C(=O)NC[C@H]2COc3ccccc3O2)cc1-c1ccccc1OC`, the pIC50 in test [1] is 3.60. Same read-out and setting: the figure for `COC(=O)CNC(=O)c1ccc(C(=O)NC[C@H]2COc3ccccc3O2)cc1-c1ccccc1OC` is 3.91. On to `COC(=O)CNC(=O)c1ccc(OC[C@@H]2COc3ccccc3O2)cc1-c1ccccc1C`, for which the inhibition result in the test listed under Homo sapiens [3] and in the test filed under Homo sapiens [6] was “inactive” in each case. This compound showed a pIC50 in test [1] of 6.15. Consider `COC(=O)[C@H](CC(C)C)NC(=O)c1ccc(OC[C@@H]2COc3ccccc3O2)cc1-c1ccccc1C`, for which the inhibition result in the test filed under Homo sapiens [3] and in the test listed under Homo sapiens [6] was “inactive” in each case. Further, the pIC50 in test [1] is 5.28.

`COC(=O)[C@H](CC(C)C)NC(=O)c1ccc(C(=O)NC[C@H]2COc3ccccc3O2)cc1-c1ccccc1OC`: the pIC50 in test [1] is 3.73. As to `COC(=O)[C@H](CC(C)C)NC(=O)c1ccc(OC[C@H]2COc3ccccc3O2)cc1-c1ccccc1OC`, the inhibition result in the test filed under Homo sapiens [3] and in the test listed under Homo sapiens [6] was “inactive” throughout. Also, the pIC50 in test [1] is 4.49.

The compound `COC(=O)CNC(=O)c1ccc(C(=O)NC[C@@H]2COc3ccccc3O2)cc1-c1ccccc1C` showed a pIC50 in test [1] of 4.05.
